Results reported in ChEMBL document CHEMBL1165950, “Design and synthesis of new potent anticancer pyrazoles with high FLT3 kinase inhibitory selectivity” (Bioorg Med Chem, 2010).

How the values were obtained:
Assay type in all cases: functional
ACHN = experiment: Cytotoxicity against human ACHN cells assessed as cell growth at 0.001 uM after 48 hrs by sulforhodamine B assay; settings: read-out: Activity
Summary of the method: (§1)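 NCI-60 five-dose screen. Cells were grown in RPMI 1640 with 5% FBS and 2 mM L-glutamine, plated at 5000–40,000 cells/well and preincubated for 24 h. Time-zero plates were TCA-fixed. DMSO-solubilized drug was added at five concentrations (10-fold or ½-log serial dilutions) for 48 h at 37 °C, 5% CO2. Cells were TCA-fixed, stained with 0.4% SRB and read at 515 nm. Percent growth used time-zero, control and test absorbances.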

A498 [1] = experiment: Cytotoxicity against human A498 cells assessed as cell growth at 0.01 uM after 48 hrs by sulforhodamine B assay; settings: A498, 48 h, read-out: Activity; summary of the method: as §1
HT-29 [2] = experiment: Cytotoxicity against human HT-29 cells assessed as cell growth at 10 uM after 48 hrs by sulforhodamine B assay; settings: HT-29, 48 h, read-out: Activity
Malme-3M [3] = experiment: Cytotoxicity against human MALME-3M cells assessed as cell growth at 0.01 uM after 48 hrs by sulforhodamine B assay; settings: read-out: Activity
M14 = experiment: Cytotoxicity against human M14 cells assessed as cell growth at 10 uM after 48 hrs by sulforhodamine B assay; settings: M14, 48 h, read-out: Activity
SN12C = experiment: Cytotoxicity against human SN12C cells assessed as cell growth at 0.001 uM after 48 hrs by sulforhodamine B assay; settings: read-out: Activity
PC-3 = experiment: Cytotoxicity against human PC3 cells assessed as cell growth at 0.01 uM after 48 hrs by sulforhodamine B assay; settings: PC-3, 48 h, read-out: Activity
U-251 = experiment: Growth inhibition of human U251 cells after 48 hrs by sulforhodamine B assay; settings: U-251, 48 h; for CC50: read-out: LC50 (the source's name)
Summary of the method: (§2)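 NCI 60-cell screen, five-dose mode. Cells grown in RPMI 1640 with 5% FBS and 2 mM L-glutamine and plated at 5000-40,000 cells/well according to doubling time. After 24 h preincubation, a Tz plate was TCA-fixed. Five concentrations (10-fold or 1/2 log dilutions) were applied for 48 h at 37 °C. SRB staining read at 515 nm. IC50 taken from [(Ti-Tz)/(C-Tz)]×100 = 50.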

SF-539 = experiment: Cytotoxicity against human SF539 cells assessed as cell growth at 10 uM; settings: read-out: Activity
Summary of the method: (§3)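 NCI-60 screen: cells grown in RPMI 1640 with 5% FBS and 2 mM L-glutamine, plated at 5000–40,000 cells/well according to doubling time, and preincubated 24 h at 37 °C, 5% CO2. The single 10 µM dose (DMSO stock) was added, then incubated 48 h. Cells were TCA-fixed and stained with 0.4% SRB, read at 515 nm, and growth % calculated against time-zero and control plates.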

DU-145 = experiment: Cytotoxicity against human DU145 cells assessed as cell growth at 100 nM after 48 hrs by sulforhodamine B assay; settings: DU-145, 48 h, read-out: Activity
NCI-H322M [4] = experiment: Cytotoxicity against human NCI-H322M cells assessed as cell growth at 0.001 uM after 48 hrs by sulforhodamine B assay; settings: read-out: Activity
NCI-H322M [5] = experiment: Cytotoxicity against human NCI-H322M cells assessed as cell growth at 0.01 uM after 48 hrs by sulforhodamine B assay; settings: read-out: Activity
SNB-19 [6] = experiment: Cytotoxicity against human SNB19 cells assessed as cell growth at 0.01 uM after 48 hrs by sulforhodamine B assay; settings: SNB-19, 48 h, read-out: Activity
UACC-62 = experiment: Cytotoxicity against human UACC62 cells assessed as cell growth at 10 uM; settings: read-out: Activity; summary of the method: as §3
HCT-116 = experiment: Cytotoxicity against human HCT116 cells assessed as cell growth at 0.001 uM after 48 hrs by sulforhodamine B assay; settings: HCT-116, 48 h, read-out: Activity
[7] = Cytotoxicity against human […] cells assessed as cell growth at 0.001 uM after 48 hrs by sulforhodamine B assay; settings: read-out: Activity
Malme-3M [8] = experiment: Cytotoxicity against human MALME-3M cells assessed as cell growth at 100 nM after 48 hrs by sulforhodamine B assay; settings: read-out: Activity
EKVX [9] = experiment: Cytotoxicity against human EKVX cells assessed as cell growth at 10 uM; settings: read-out: Activity
Summary of the method: (§4)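 Single-dose NCI-60 screen at 10 µM. Cells were grown in RPMI 1640 with 5% FBS and 2 mM L-glutamine, then treated for 48 h at 37 °C. Protein was measured by SRB staining with absorbance at 515 nm. Percentage growth was recorded, and inhibition percentage was calculated as 100 minus growth percentage.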

A498 [10] = experiment: Cytotoxicity against human A498 cells assessed as cell growth at 100 nM after 48 hrs by sulforhodamine B assay; settings: A498, 48 h, read-out: Activity; summary of the method: as §1
[11] = Cytotoxicity against human Hs 578T cells assessed as cell growth at 0.001 uM after 48 hrs by sulforhodamine B assay; settings: read-out: Activity
786-0 [12] = experiment: Cytotoxicity against human 786-0 cells assessed as cell growth at 0.001 uM after 48 hrs by sulforhodamine B assay; settings: 786-0, 48 h, read-out: Activity; summary of the method: as §1
SK-OV-3 = experiment: Growth inhibition of human SKOV3 cells after 48 hrs by sulforhodamine B assay; settings: SK-OV-3, 48 h; for CC50: read-out: LC50 (the source's name); summary of the method: as §2
EKVX [13] = experiment: Cytotoxicity against human EKVX cells assessed as cell growth at 10 uM after 48 hrs by sulforhodamine B assay; settings: read-out: Activity
HT-29 [14] = experiment: Cytotoxicity against human HT-29 cells assessed as cell growth at 100 nM after 48 hrs by sulforhodamine B assay; settings: HT-29, 48 h, read-out: Activity
COLO 205 = experiment: Cytotoxicity against human COLO205 cells assessed as cell growth at 0.001 uM after 48 hrs by sulforhodamine B assay; settings: COLO 205, 48 h, read-out: Activity; summary of the method: as §1
HT-29 [15] = experiment: Cytotoxicity against human HT-29 cells assessed as cell growth at 1 uM after 48 hrs by sulforhodamine B assay; settings: HT-29, 48 h, read-out: Activity
786-0 [16] = experiment: Cytotoxicity against human 786-0 cells assessed as cell growth at 10 uM; settings: read-out: Activity; summary of the method: as §4
SR = experiment: Cytotoxicity against human SR cells assessed as cell growth at 10 uM; settings: read-out: Activity; summary of the method: as §3
[17] = Cytotoxicity against human Hs 578T cells assessed as cell growth at 10 uM after 48 hrs by sulforhodamine B assay; settings: read-out: Activity
SNB-19 [18] = experiment: Cytotoxicity against human SNB19 cells assessed as cell growth at 1 uM after 48 hrs by sulforhodamine B assay; settings: SNB-19, 48 h, read-out: Activity
T47D = experiment: Cytotoxicity against human T47D cells assessed as cell growth at 10 uM; settings: read-out: Activity; summary of the method: as §3
K562 = experiment: Cytotoxicity against human K562 cells assessed as cell growth at 0.001 uM after 48 hrs by sulforhodamine B assay; settings: K562, 48 h, read-out: Activity
NCI-H460 = experiment: Cytotoxicity against human NCI-H460 cells assessed as cell growth at 0.001 uM after 48 hrs by sulforhodamine B assay; settings: NCI-H460, 48 h, read-out: Activity
NCI-H23 = experiment: Cytotoxicity against human NCI-H23 cells assessed as cell growth at 10 uM; settings: read-out: Activity; summary of the method: as §3
SNB-19 [19] = experiment: Cytotoxicity against human SNB19 cells assessed as cell growth at 10 uM; settings: read-out: Activity; summary of the method: as §3

SMILES | growth at 0.001 µM (ACHN) [%] | growth at 0.01 µM (A498 [1]) [%] | growth at 10 µM (HT-29 [2]) [%] | growth at 0.01 µM (Malme-3M [3]) [%] | growth at 10 µM (M14) [%] | growth at 0.001 µM (SN12C) [%] | growth at 0.01 µM (PC-3) [%] | GI50 (U-251) [µM] | TGI (U-251) [µM] | CC50 (U-251) [µM] | growth at 10 µM (SF-539) [%] | growth at 0.1 µM (DU-145) [%] | growth at 0.001 µM (NCI-H322M [4]) [%] | growth at 0.01 µM (NCI-H322M [5]) [%] | growth at 0.01 µM (SNB-19 [6]) [%] | growth at 10 µM (UACC-62) [%] | growth at 0.001 µM (HCT-116) [%] | growth at 0.001 µM [7] [%] | growth at 0.1 µM (Malme-3M [8]) [%] | growth at 10 µM (EKVX [9]) [%] | further results
Cc1cc(O)cc(-c2nn(CC#N)cc2-c2ccnc(-c3ccc(N(C)C)cc3)c2)c1 | 94 | 80 | -52 | 92 | -75 | 97 | 92 | 3.14 | 12.9 | 61.3 | 21.7 | 94 | 94 | 92 | 95 | 25.1 | 95 | 96 | 94 | 71.6 | growth at 0.1 µM (A498 [10]): 92%; growth at 0.001 µM [11]: 98%; growth at 0.001 µM (786-0 [12]): 102%; GI50 (SK-OV-3): 2.85 µM; TGI (SK-OV-3): 8.03 µM; CC50 (SK-OV-3): > 100 µM; growth at 10 µM (EKVX [13]): -1%; growth at 0.1 µM (HT-29 [14]): 102%; growth at 0.001 µM (COLO 205): 109%; growth at 1 µM (HT-29 [15]): 24%; growth at 10 µM (786-0 [16]): 26.2%; growth at 10 µM (SR): 20.5%; growth at 10 µM [17]: -32%; growth at 1 µM (SNB-19 [18]): 28%; growth at 10 µM (T47D): 17.7%; growth at 0.001 µM (K562): 100%; growth at 0.001 µM (NCI-H460): 109%; growth at 10 µM (NCI-H23): 35.9%; growth at 10 µM (SNB-19 [19]): 46.4%
COc1cc(C)cc(-c2c(-c3ccnc(-c4ccc(C(C)=O)cc4)c3)cnn2CC#N)c1 | 100 | 77 | 6 | 93 | 2 | 94 | 88 | 2.89 | > 100 | > 100 | 59.9 | 89 | 102 | 95 | 102 | 49.6 | 97 | 95 | 97 | 98.6 | growth at 0.1 µM (A498 [10]): 65%; growth at 0.001 µM [11]: 95%; growth at 0.001 µM (786-0 [12]): 102%; GI50 (SK-OV-3): 4.22 µM; TGI (SK-OV-3): > 100 µM; CC50 (SK-OV-3): > 100 µM; growth at 10 µM (EKVX [13]): 46%; growth at 0.1 µM (HT-29 [14]): 95%; growth at 0.001 µM (COLO 205): 109%; growth at 1 µM (HT-29 [15]): 7%; growth at 10 µM (786-0 [16]): 67.2%; growth at 10 µM (SR): 25%; growth at 10 µM [17]: -27%; growth at 1 µM (SNB-19 [18]): 60%; growth at 10 µM (T47D): 45.6%; growth at 0.001 µM (K562): 81%; growth at 0.001 µM (NCI-H460): 104%; growth at 10 µM (NCI-H23): 83.7%; growth at 10 µM (SNB-19 [19]): 73.7%
COc1cc(C)cc(-c2c(-c3ccnc(-c4ccc(N(C)C)cc4)c3)cnn2CC#N)c1 | 98 | 40 | -48 | 34 | -7 | 97 | 30 | 0.178 | > 100 | > 100 | -7.06 | -51 | 97 | 83 | 44 | 20.3 | 102 | 100 | 49 | 45.8 | growth at 0.1 µM (A498 [10]): 10%; growth at 0.001 µM [11]: 88%; growth at 0.001 µM (786-0 [12]): 95%; GI50 (SK-OV-3): 0.504 µM; TGI (SK-OV-3): > 100 µM; CC50 (SK-OV-3): > 100 µM; growth at 10 µM (EKVX [13]): 2%; growth at 0.1 µM (HT-29 [14]): -24%; growth at 0.001 µM (COLO 205): 98%; growth at 1 µM (HT-29 [15]): -51%; growth at 10 µM (786-0 [16]): -1.5%; growth at 10 µM (SR): -6.91%; growth at 10 µM [17]: 16%; growth at 1 µM (SNB-19 [18]): 36%; growth at 10 µM (T47D): 46.5%; growth at 0.001 µM (K562): 104%; growth at 0.001 µM (NCI-H460): 93%; growth at 10 µM (NCI-H23): -10.3%; growth at 10 µM (SNB-19 [19]): 26.5%
